Screens from PubChem.
The list is not random: actives were taken first. Their share in the collection is about 3.1%.
MEKK3 PB1 HTS: modulators (inhibitors or enhancers) of MEK5 binding to human MEKK3 PB1 domain. Q99759. bead-based flow cytometry, Alexa488-MEK5 binding to MEKK3; actives lie on both sides; 0 = blocked by unlabeled MEK5, 100 = vehicle. binding response (% of control), % at 10 µM. 290,000 tested, 1.4% active;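 active = binding response more than 3 SD above or below the average of its plate-row segment, actives on both sides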;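 also: Alexa488 bead fluorescence after subtracting the streptavidin-only scavenger bead signal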
MEKK2mut PB1 HTS: signal of MEK5 binding to mutant human MEKK2 PB1 domain | bead flow cytometry, Alexa488-MEK5 binding to MEKK2 mutant | percent response, % at 10 µM | 290,000 tested, 0.35% active | AID 1530; in the data active = percent response above about 24%, passing the limit was not always enough
PREPL inhibitor: inhibits the human prolyl oligopeptidase-like enzyme | Q4J6C6 | recombinant PREPL, fluorescence polarization activity-based probe | inhibition, % at 5.96 µM | 320,000 tested, 0.68% active;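 also: 0% = enzyme with DMSO and 100% = wells lacking enzyme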
Target sequence (Q4J6C6 whole entry, looked up): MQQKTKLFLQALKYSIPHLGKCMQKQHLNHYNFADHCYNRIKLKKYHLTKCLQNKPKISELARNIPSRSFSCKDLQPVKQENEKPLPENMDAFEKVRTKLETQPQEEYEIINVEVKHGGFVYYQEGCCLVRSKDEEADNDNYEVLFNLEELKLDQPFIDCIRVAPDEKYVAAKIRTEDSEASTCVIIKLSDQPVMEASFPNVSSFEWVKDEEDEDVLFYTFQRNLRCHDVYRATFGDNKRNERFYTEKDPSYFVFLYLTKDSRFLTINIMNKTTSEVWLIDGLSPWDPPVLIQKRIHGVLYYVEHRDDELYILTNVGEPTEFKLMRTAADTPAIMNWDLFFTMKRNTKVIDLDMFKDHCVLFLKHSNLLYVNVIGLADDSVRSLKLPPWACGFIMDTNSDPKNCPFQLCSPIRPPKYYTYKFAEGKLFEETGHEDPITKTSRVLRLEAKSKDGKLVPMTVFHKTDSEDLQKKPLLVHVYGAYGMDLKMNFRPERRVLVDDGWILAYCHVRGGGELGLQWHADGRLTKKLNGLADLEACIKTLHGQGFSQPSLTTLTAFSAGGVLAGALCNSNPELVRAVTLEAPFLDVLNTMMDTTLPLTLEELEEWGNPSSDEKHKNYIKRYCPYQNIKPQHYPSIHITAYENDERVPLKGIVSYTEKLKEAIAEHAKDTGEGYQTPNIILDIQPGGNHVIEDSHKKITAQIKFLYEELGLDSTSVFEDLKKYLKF
Apaf1 inhib: inhibitors of human Apaf-1 apoptosome. reconstituted apoptosome caspase-3 activity, DEVD-Rh110 fluorescence. inhibition, % at 20 µM. 330,000 tested, 0.71% active. AID 489030; active = inhibition of at least 40% at 20 µM;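 also: plate controls were DMSO wells for no effect and DEVD-CHO caspase inhibitor wells for full effect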
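Material: reconstituted apoptosome with Apaf-1, cytochrome c, caspase-9, procaspase-3, dATP / Buffer or medium: pH 7.5 Hepes buffer with CHAPS, BSA, DTT / Also added: cytochrome c with DEVD-Rh110 / Schedule: compound with Apaf-1, dATP, procaspase-3 30 min, then 50 min reaction, room temperature / Technique: rhodamine 110 fluorescence at Ex 480/Em 540 nm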
UBC13 inh: human UBC13 polyubiquitination inhibition; P61088; UBC13 polyubiquitin chain formation, TR-FRET; inhibition, % at 20 µM; 330,000 tested, 0.47% active; AID 485273; in the data active = inhibition above about 45%, passing the limit was not always enough
MEKK2 WT-MEK5: raises or lowers MEK5 binding to wildtype human MEKK2 PB1 domain | Q9Y2U5 | AID 1531 | 290,000 tested, 1.1% active | bead flow cytometry, Alexa488-MEK5 binding to MEKK2 WT; actives lie on both sides | binding response (% of control), % at 10 µM; in the data active = binding response below about 67% or above about 130%
MEKK2wt confirm: raises or lowers MEK5 binding to wildtype human MEKK2, retest; shares compounds with MEKK3 PB1 HTS; bead flow cytometry, Alexa488-MEK5 binding to MEKK2 WT; actives lie on both sides; binding response (% of control), % at 10 µM; 5,900 tested, 2.4% active; AID 1892; in the data active = binding response below about 16% or above about 210%; inactive = in between
MEKK2mut-MEK5: signal of MEK5 binding to mutant human MEKK2, retest | percent response, % at 10 µM | AID 1893 | bead flow cytometry, Alexa488-MEK5 binding to MEKK2 mutant | shares compounds with MEKK3 PB1 HTS | 5,900 tested, 2% active; in the data active = percent response mostly above about 71%, no sharp cut-off; inactive = mostly below about 38%;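 also: higher means compound restores mutant binding toward wildtype level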
MEKK3-MEK5 inh: confirmation of inhibitors of MEK5 binding to human MEKK3. shares compounds with MEKK3 PB1 HTS. bead flow cytometry, Alexa488-MEK5 binding to MEKK3; stronger effect = lower value. binding response (% of control), % at 10 µM. 5,900 tested, 1.8% active. AID 1894;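 active = binding response below 72% of control, or above a set upper limit, though filed actives all read lower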;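 also: 100% = DMSO only wells and 0% = binding blocked by excess unlabeled MEK5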
PREPL inh cf: human PREPL inhibition, confirmation; shares compounds with PREPL inhibitor; recombinant PREPL, fluorescence polarization activity probe; inhibition, % at 5.96 µM; 2,000 tested, 67% active; AID 2803;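 also: 0% = protein with DMSO and 100% = wells lacking protein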
Casp3 counter: inhibits human caspase-3 in UBC13 counter-screen; shares compounds with UBC13 inh; Recombinant caspase-3, Caspase-Glo 3/7 luminescence, 60 min; inhibition, % at 20 µM; 1,400 tested, 4% active;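 active = mean inhibition across replicates above about 26%, limit read from the data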;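 also: plate controls were DMSO with caspase-3 for no effect and DMSO wells lacking enzyme for full effect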
UBC13 conf: human UBC13 polyubiquitin inhibition, confirmed. shares compounds with UBC13 inh. UBC13 polyubiquitination, TR-FRET, biochemical. inhibition, % at 10 µM. 1,400 tested, 68% active; in the data active = inhibition above about 45%
Apaf-1 inh conf: Apaf-1 inhibition, single-dose confirmed | reconstituted apoptosome, caspase-3 DEVD-Rh110 fluorescence | 1,800 tested, 25% active | shares compounds with Apaf1 inhib | inhibition, % at 20 µM;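 active = mean inhibition of at least 40% at 20 µM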;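 also: plate controls were DMSO wells for no effect and DEVD-CHO caspase inhibitor control wells for full effect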
Rh110 quench: Rh110 signal interference in Apaf-1 inhibitor counter-screen; Rh110 fluorescence interference, quenched caspase reaction; shares compounds with Apaf1 inhib; activation (fluorescence interference), % at 20 µM; AID 504615; 1,800 tested, under 10 active;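 active = signal rise of 40% or more at 20 µM, treated as a fluorescence artifact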
Apaf1 inh interf: shows fluorescence interference in the Apaf-1 inhibitor assay format | shares compounds with Apaf1 inhib | 460 tested, under 10 active | AID 588538 | IC50, µM | fluorescence interference counterscreen, Apaf-1 assay format; call rule not given here
* hit, by the source's call; / = no result shown; ! = not active in a repeat; [ ] = another dose, or the depositor's remark. Rule as the data show it, unless noted: active = inhibition above about 43%; inactive = the rest.

SMILES	MEKK3 PB1 HTS	MEKK2mut PB1 HTS	PREPL inhibitor	Apaf1 inhib	UBC13 inh	MEKK2 WT-MEK5	MEKK2wt confirm	MEKK2mut-MEK5	MEKK3-MEK5 inh	Casp3 counter	UBC13 conf	Apaf-1 inh conf	Rh110 quench	others
COC(=O)CCC(=O)OC1(C)C(=O)C2=CN(CCCOC(C)C)C(c3ccc(OC)cc3)=CC2=C(Br)C1=O (centres undefined)	90	1	33	79*	-87	-8.0*[inhibitor]	95	-4	93	/	/	71*	5	Apaf1 inh interf=>100
C#CCOCCOCCOCCNc1nc(N2CCN(C(=O)CCCCCCCCCCNC(=O)Cn3cc(CCCCCN)nn3)CC2)nc(N2CCN(C(=O)CCCCCCCCCCNC(=O)[C@@H](CCC(=O)O)n3cc(CCCCCN)nn3)CC2)n1	/	/	44*	59*	96*	/	/	/	/	1	79*	/	/	PREPL inh cf=35
CCOC(=O)C(C(=O)OCC)c1cc(Br)c2noc3c2c1C(=O)c1ccccc1-3	64*[inhibitor]	-14	23	89*	-110	39*[inhibitor]	44	-25	68*	/	/	74*	-7	Apaf1 inh interf=>100
CCOc1ccc2nc(N(CCN(C)C)C(=O)c3ccc4c(c3)CCCC4)sc2c1	107	25*	9	55*	3	152*	147	23	103	/	/	14	-1
CN1CCN(C2Cc3ccccc3Sc3cc(C(F)(F)F)ccc32)CC1 (centres undefined)	/	/	-21	14	22	/	/	/	/	/	/	/	/
Cc1ccc2nc(N(CCCN(C)C)C(=O)c3ccc4c(c3)CCCC4)sc2c1	107	49	-11	17	66*	191*	162	26	107	0	69*	/	/
CN[C@H]1CC[C@@H](c2ccc(Cl)c(Cl)c2)c2ccccc21	112	18	-11	54*	/	176*!	117	19	102	-3	/	5	-3
CN1CCN(c2ccccc2NC(=O)c2ccc(-c3ccc(Br)cc3)o2)CC1	104	13	21	16	13	125	/	/	/	/	/	/	/
OCCN1CCN(CCCN2c3ccccc3Sc3ccc(C(F)(F)F)cc32)CC1	114	19	21	48*	87*	175*	132	17	108	-2	92*	9	5
Cc1cccc(NC(=S)NCc2ccc3c(c2)cc(C)n3C)c1C	78*[inhibitor]	5	22	66*	10	66*[inhibitor]	104	1	103	/	/	16	5
c1ccc(N2CCCCC2)c(Nc2nc3ccccc3n3cnnc23)c1	106	4	21	2	2	99	/	/	/	/	/	/	/
COc1ccc(N2CCN(CC(=O)Nc3ccccc3C(=O)NCc3ccccc3)CC2)cc1	/	/	11	6	27	/	/	/	/	/	/	/	/
C#CCOCCOCCOCCNc1nc(N2CCN(C(=O)[C@H](CCCCN)n3cc(CCCC)nn3)CC2)nc(N2CCN(C(=O)[C@H](CCCCN)n3cc(CCCC)nn3)CC2)n1	110	13	-7	50*	8	159*	152	32	104	/	/	11	-3
COc1cccc(N2CCN(C(=O)c3oc4ccccc4c3NC(=O)Cc3ccc(OC)c(OC)c3)CC2)c1	99	-1	4	14	-2	100	/	/	/	/	/	/	/
CSc1ccc2c(c1)C(N1CCN(C)CC1)Cc1ccccc1S2 (centres undefined)	108	8	-2	48*!	52*!	150*	162	49	108	4	25	21	17
CC(C)(C)c1ccc(N2C(=O)Cc3c2nc(N)c(C#N)c3N)cc1	100	2	8	-1	4	97	/	/	/	/	/	/	/
Cc1ccc(C(=O)N/C(=C\c2ccc(-c3ccccc3[N+](=O)[O-])o2)C(=O)NCCCN(C)C)cc1	96	25*	30	56*	-14	122	122	16	104	/	/	46*	-4	Apaf1 inh interf=>100
CN(C(=O)COc1cccc(C#N)c1)C1CCS(=O)(=O)C1 (centres undefined)	/	/	-7	-6	0	/	/	/	/	/	/	/	/
CCOC(=O)NC(=O)CSc1ccc(S(=O)(=O)N(C)C2CCCCC2)cn1	/	/	-3	5	1	/	/	/	/	/	/	/	/
Cc1cccc(CC(=O)NCCn2c(C)cc3ccccc32)c1	79*[inhibitor]	0	12	41*	-4	63*[inhibitor]	105	-1	100	/	/	15	12
Cc1ccc2c(c1)C(=O)C(=O)N2Cc1ccc(F)cc1	/	/	8	20	9	/	/	/	/	/	/	/	/
C#CCOCCOCCOCCNc1nc(N2CCN(C(=O)[C@H]([C@@H](C)CC)n3cc([C@@H](N)Cc4ccc(O)cc4)nn3)CC2)nc(N2CCN(C(=O)[C@H](CCCCN)n3cc([C@@H](N)CO)nn3)CC2)n1	110	46	12	52*	98*	171*	189	132*	113	-3	73*	0	1
Cc1sc2ncnc(N3CCC(C(=O)N(C)CC(=O)Nc4ccccc4Br)CC3)c2c1C	106	12	0	26	27	120	/	/	/	/	/	/	/
